Screening results as filed in PubChem.
Only some compounds are listed: those with a hit (about 1.8% of all), similar ones and a draw of the others.
M5 ag – agonists of human muscarinic M5 receptor (CHRM5). actives 0.19% (n = 360,000). CHO-K1 hM5 cells, Fluo-8 calcium fluorescence; 0% DMSO wells, 100% maximal acetylcholine response. activation, % at 3 µM;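 active means activation above the run's mean over test compounds plus 3 SD, cut at about 23% in these data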;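 further: signal is peak over basal fluorescence ratio across the kinetic read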
Target sequence (P08912 whole entry, looked up): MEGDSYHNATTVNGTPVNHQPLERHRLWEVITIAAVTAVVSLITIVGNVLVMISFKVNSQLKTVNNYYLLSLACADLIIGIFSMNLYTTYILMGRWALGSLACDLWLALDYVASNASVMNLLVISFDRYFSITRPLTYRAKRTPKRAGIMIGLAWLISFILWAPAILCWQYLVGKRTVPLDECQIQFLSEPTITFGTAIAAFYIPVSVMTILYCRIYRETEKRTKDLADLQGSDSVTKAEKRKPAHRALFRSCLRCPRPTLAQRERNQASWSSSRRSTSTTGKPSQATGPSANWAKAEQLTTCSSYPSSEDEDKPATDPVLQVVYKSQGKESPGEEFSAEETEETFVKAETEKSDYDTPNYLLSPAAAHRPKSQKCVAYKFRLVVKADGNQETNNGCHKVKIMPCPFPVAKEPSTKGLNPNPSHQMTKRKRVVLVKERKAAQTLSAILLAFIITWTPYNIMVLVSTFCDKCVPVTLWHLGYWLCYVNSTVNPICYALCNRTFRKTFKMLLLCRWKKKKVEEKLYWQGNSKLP
CHRM4 PAM – positive allosteric modulators of human muscarinic M4 receptor; P08173; AID 624126; CHO-K1 hM4/Gqi5, Fluo-8 calcium fluorescence, ACh EC20; 0% = ACh EC20, 100% = maximal ACh; actives 0.4% (n = 360,000); activation, % at 3 µM;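 active means activation above its plate's cutoff, the mean activation of sample wells plus 3 SD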
M5 antag – antagonists of human muscarinic M5 receptor (CHRM5); P08912; CHO-hM5 cells, Fluo-8 calcium fluorescence, ACh EC80; AID 624040; actives 0.59% (n = 360,000); inhibition, % at 3 µM;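 active means inhibition above a per-plate cutoff, the mean of that plate's test compounds plus 3 SD, cut at about 27% in these data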
CHRM5 PAM – positive allosteric modulators of human muscarinic M5 receptor; CHO-K1 hM5, Fluo-8 calcium, ACh EC20 PAM; 0% = ACh EC20, 100% = ACh EC100; P08912; activation, % at 3 µM; actives 0.3% (n = 360,000);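 active means activation above the run cutoff, the mean activation of all test compounds plus 3 SD, cut at about 18% in these data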
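system = human M5 receptor in CHO-K1 cells | reagent = EC20 acetylcholine as agonist stimulus | compound dosing = single-point, 3 µM nominal | incubation = Fluo-8 loading 80 min at 37 °C plus 30 min room temperature | detection = Fluo-8 calcium dye fluorescence, kinetic read | benchmarks = low control EC20 acetylcholine (0%), high control EC100 acetylcholine (100%)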
CHRM4 antagonist – antagonists of human muscarinic M4 receptor (CHRM4); CHO-hM4 cells, ACh EC80, Fluo-8 calcium fluorescence; inhibition, % at 3 µM; actives 0.73% (n = 360,000); AID 624125;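 active means inhibition above its plate's cutoff, the mean inhibition of sample wells plus 3 SD, cut at about 27% in these data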
CHRM4 agonist – agonists of human muscarinic M4 receptor (CHRM4) | CHO-K1 hM4/Gqi5, Fluo-8 calcium fluorescence; vehicle 0%, full acetylcholine response 100% | AID 624127 | activation, % at 3 µM | actives 0.14% (n = 360,000);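 active means activation above the run mean over all test wells plus 3 SD, cut at about 32% in these data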;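 further: peak over basal fluorescence ratio per well then scaled between controls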
Numbers stand for hits; n = inactive.

SMILES	M5 ag	CHRM4 PAM	M5 antag	CHRM5 PAM	CHRM4 antagonist	CHRM4 agonist
Cc1ccc(CNC(=O)CCSCc2ccccc2F)cc1	n	n	n	n	n	n
COc1ccc(CNC2CCCc3ccccc32)cc1OC (configuration not stated)	n	n	n	n	n	n
NC(=O)C1CCN(C(=O)NC(=O)c2ccccc2)CC1	n	n	n	n	n	n
CCOc1ccc(NC(=O)c2cccc(-n3cnnn3)c2)cc1	n	n	n	n	27	n
Cc1ccc(C(=O)N2CCN(c3ccc(NC(=S)NC(=O)Cc4ccccc4)cc3)CC2)cc1	n	n	29.1	n	n	n
Cc1ccc(S(=O)(=O)N2CCCC2c2nc3ccccc3s2)cc1 (configuration not stated)	n	n	n	18	n	n
CN(C(=O)CSc1nc2[nH]ncc2c(=O)[nH]1)c1ccccc1	n	18	n	n	n	n
O=C1CCC(C(=O)N2CCCO2)CN1Cc1cccc(C(F)(F)F)c1 (configuration not stated)	n	18.7	n	19.0	n	n
COc1cccc(CN(C)C(=S)Nc2ccc(C)c(C)c2)c1	n	n	n	n	n	n
CCc1ccc(C2C(C(=O)O)c3ccccc3C(=O)N2C)cc1 (configuration not stated)	n	n	n	n	n	n
Cc1nc2nc(SCC(=O)NCCCN3CCCCCC3)nn2c(C)c1Cc1ccccc1	n	n	n	n	37.6	n
CN(C)c1ccc(C2N3CC4(C)CN2CC(C)(C3)C4O)cc1 (configuration not stated)	n	n	n	n	n	n
CC1(C)Cc2c(c(N3CCOCC3)nc3sc(C(=O)Nc4cccc(Cl)c4)c(N)c23)CO1	n	18	n	n	n	n
Cn1c(N)c(N2CCCCC2)c(=O)n(CC(=O)Nc2ccc(Cl)c(Cl)c2)c1=O	n	n	n	19.0	n	n
Cc1cccc(C(=O)NC(=S)NNC(=O)Cc2ccccc2)c1	n	n	n	n	n	n
COc1ccccc1N(C)S(=O)(=O)c1ccc(C(=O)NCc2ccc3c(c2)OCO3)cc1	n	n	n	n	n	n
CCc1ccc(CNC(=O)c2ccc3c(c2)NC(=O)C(N2CCOCC2)S3)cc1 (configuration not stated)	n	n	n	n	n	n
CC(C)(C)OC(=O)N1CCCN(C(c2ccnc3ccccc23)c2nnnn2-c2ccc3c(c2)OCCO3)CC1 (configuration not stated)	n	n	n	n	n	n
O=C(NCc1ccc2c(c1)OCO2)Nc1ccc([N+](=O)[O-])cc1	n	n	38	n	n	n
CN(C)S(=O)(=O)c1cccc(CSCc2cccc(S(=O)(=O)N(C)C)c2)c1	n	n	41.1	n	n	n
Cc1ccccc1N1C(=O)C2CCCN2C1=S (configuration not stated)	n	n	n	n	n	n
CCOc1ccc(NC(=O)CN(C)C(=O)CCC2CCCCC2)cc1OCC	n	n	n	n	n	n
CCOc1ccc(S(=O)(=O)Nc2nc3ccccc3nc2-n2ccc(=NC(=O)c3ccccc3C)cc2)cc1	30	n	40	n	n	n
COC(=O)c1cc(Cl)nc2ccccc12	n	n	n	21.4	n	n
CCOc1cc(N(CC)CC)ccc1/C=C(/C#N)c1nc2ccccc2[nH]1	n	n	n	n	n	n
SMILES	M5 ag	CHRM4 PAM	M5 antag	CHRM5 PAM	CHRM4 antagonist	CHRM4 agonist
Cn1nnnc1SCC(=O)Nc1ccccc1[N+](=O)[O-]	n	n	n	n	n	n
COc1ccc(NC(=O)Cc2ccc(C)c(C)c2)cc1S(=O)(=O)N1CCCCC1	n	n	n	n	n	n
NNc1ccc(Cl)nn1	n	n	n	n	n	n
O=C(NCCCN1CCN(Cc2ccccc2)CC1)c1nnc(Cc2c(F)cccc2Cl)o1	n	n	n	n	n	n
CC(C)[C@H](NC(=O)OCc1ccccc1)C(=O)OCC(=O)NC1(C#N)CCCC1	n	15.9	n	n	n	n
O=S(=O)(/C=C/C=C/S(=O)(=O)c1ccccc1)c1ccccc1	n	n	n	n	43	n
Cc1ccc(N/C(N)=N/c2nc(C)cc(C)n2)cc1	n	n	n	n	n	n
Cc1c(Cc2ccccc2)c(=O)oc2cc(OCC(=O)N3CCC(C(N)=O)CC3)ccc12	n	n	n	n	n	n
OC(C#CCN1CCOCC1)(c1ccccc1)C1CC1 (configuration not stated)	n	n	n	n	n	n
COC(=O)C1CCN(c2cc(=O)n(Cc3ccc(F)cc3)c(=O)[nH]2)CC1	n	n	n	n	n	n
O=C(CSCC(=O)N1CCCc2ccccc21)Nc1nc(-c2ccccc2)cs1	n	n	n	n	n	n
O=C1C=C(c2ccc(CO)cc2)C[C@@H](c2ccc(F)cc2)C1	n	n	n	n	n	n
CCC(O)C1CCN(C(=O)c2cc(COc3ccc4ncccc4c3)on2)CC1 (configuration not stated)	n	n	35	n	n	n
Cc1ccc2nc(SCC(=O)O)nc(C)c2c1	n	19	n	n	n	n
CCCCC(OC(=O)CN1C(=O)COc2ccccc21)C(=O)NC1CCCCC1 (configuration not stated)	n	n	n	n	n	n
Nc1ccn([C@@H]2O[C@H](CNCc3cc(Br)ccc3OCc3ccccc3)[C@@H](O)[C@H]2O)c(=O)n1	n	n	n	n	n	n
CC[C@H](C)[C@H]1CNC(=S)N1CC1CCN(CCC23CC4CC(CC(C4)C2)C3)CC1	n	n	n	n	67.1	n
Cc1ccc(S(=O)(=O)NC(=O)C2(C)CCN2C(=O)Cc2cc(F)ccc2F)nc1 (configuration not stated)	n	n	n	n	n	n
CN1CCC(Oc2ccccc2Sc2ccc(C(F)(F)F)cc2)CC1	n	n	n	n	n	n
O=C1C(Cl)=C(Nc2ccc(O)cc2)C(=O)c2ccccc21	n	n	41	n	64	n
CC(CC(=O)N1CCN(c2cccc(Cl)c2)CC1)S(=O)(=O)c1ccc2c(c1)NC(=O)CO2 (configuration not stated)	n	n	n	n	n	n
S=C(c1ccc(-c2ccc(Cl)cc2Cl)o1)N1CCCCC1	n	n	n	n	n	n
c1ccc2c(c1)OCC(CNc1ncnc3sccc13)O2 (configuration not stated)	n	n	35	n	n	n
